From ChEMBL document CHEMBL3259631, “Identification of the first potent, selective and bioavailable PPARα antagonist” (Bioorg Med Chem Lett, 2014)
Values after ≈ are worked out from the molar mass of the structure shown.

What was measured:
[1] = molecular target: T1, Peroxisome proliferator-activated receptor alpha (Homo sapiens, UniProt Q07869); assay: Agonist activity at human PPAR-alpha
T1 sequence (Q07869 whole entry): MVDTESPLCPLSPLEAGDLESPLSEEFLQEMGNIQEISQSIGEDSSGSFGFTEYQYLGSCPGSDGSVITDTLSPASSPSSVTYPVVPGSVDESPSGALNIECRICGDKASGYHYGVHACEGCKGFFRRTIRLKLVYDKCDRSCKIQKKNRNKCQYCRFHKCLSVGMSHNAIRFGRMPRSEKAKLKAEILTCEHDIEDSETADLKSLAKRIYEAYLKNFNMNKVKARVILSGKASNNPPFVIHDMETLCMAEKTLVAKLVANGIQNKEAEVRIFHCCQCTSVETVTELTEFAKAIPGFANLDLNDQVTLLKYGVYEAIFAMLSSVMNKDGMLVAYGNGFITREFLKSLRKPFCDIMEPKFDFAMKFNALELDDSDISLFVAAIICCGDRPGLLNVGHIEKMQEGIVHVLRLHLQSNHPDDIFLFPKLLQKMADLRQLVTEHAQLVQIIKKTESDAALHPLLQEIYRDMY

[2] = Cmax in CD-1 mouse at 30 mg/kg, ip after 1 hr; assay type: ADME, organism-based; design: dose 30 mg/kg, route intraperitoneal; conditions: in vivo
In short: (§1)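 Mouse pharmacokinetics in CD1 mice given a single intraperitoneal dose of 30 mpk, formulated in saline or in 98% saline/2% tween.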

[3] = molecular target: T2, Peroxisome proliferator-activated receptor delta (Homo sapiens, UniProt Q03181); assay: Inhibition of human PPAR-delta
T2 sequence (Q03181 whole entry): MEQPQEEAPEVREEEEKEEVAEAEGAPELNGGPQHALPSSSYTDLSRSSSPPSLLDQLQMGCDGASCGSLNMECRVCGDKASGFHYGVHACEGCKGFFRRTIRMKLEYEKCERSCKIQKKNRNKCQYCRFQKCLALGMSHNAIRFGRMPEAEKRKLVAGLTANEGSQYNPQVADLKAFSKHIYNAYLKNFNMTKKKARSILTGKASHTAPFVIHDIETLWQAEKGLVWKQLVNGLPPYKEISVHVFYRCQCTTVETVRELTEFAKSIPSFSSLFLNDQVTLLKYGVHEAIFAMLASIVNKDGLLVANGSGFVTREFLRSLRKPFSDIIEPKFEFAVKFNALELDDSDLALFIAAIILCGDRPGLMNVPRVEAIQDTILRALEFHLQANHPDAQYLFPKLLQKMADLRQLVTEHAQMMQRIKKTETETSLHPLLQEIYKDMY

[4] = molecular target: T1, Peroxisome proliferator-activated receptor alpha; assay: Antagonist activity at human PPAR-alpha assessed as inhibition of GW7647-induced effect after overnight incubation by cell-based luciferase reporter gene assay
Glucocorticoid receptor = molecular target: T3, Glucocorticoid receptor (Homo sapiens, UniProt P04150); assay: Inhibition of human glucocorticoid receptor
T3 sequence (P04150 whole entry): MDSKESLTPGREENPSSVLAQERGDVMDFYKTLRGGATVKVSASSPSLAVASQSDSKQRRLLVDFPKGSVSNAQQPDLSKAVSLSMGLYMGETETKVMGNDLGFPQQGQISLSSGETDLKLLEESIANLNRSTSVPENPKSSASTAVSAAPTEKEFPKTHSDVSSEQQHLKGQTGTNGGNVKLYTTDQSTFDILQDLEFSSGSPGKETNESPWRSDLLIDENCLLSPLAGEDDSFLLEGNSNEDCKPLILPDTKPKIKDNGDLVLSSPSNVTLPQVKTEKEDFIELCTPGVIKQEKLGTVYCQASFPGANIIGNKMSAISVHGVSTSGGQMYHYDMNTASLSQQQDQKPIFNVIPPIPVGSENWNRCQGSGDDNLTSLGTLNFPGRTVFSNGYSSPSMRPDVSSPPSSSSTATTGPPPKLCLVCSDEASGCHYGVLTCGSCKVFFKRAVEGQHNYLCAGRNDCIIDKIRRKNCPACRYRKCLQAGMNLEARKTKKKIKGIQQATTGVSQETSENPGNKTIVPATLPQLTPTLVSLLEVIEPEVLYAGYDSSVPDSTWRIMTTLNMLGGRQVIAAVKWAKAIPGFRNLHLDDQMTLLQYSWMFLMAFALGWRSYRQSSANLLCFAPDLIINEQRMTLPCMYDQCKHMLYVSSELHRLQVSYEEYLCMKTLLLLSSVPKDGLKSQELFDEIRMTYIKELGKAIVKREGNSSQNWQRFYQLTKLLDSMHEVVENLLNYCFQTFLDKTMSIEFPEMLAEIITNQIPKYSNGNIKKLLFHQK

[5] = molecular target: T4, Peroxisome proliferator-activated receptor gamma (Homo sapiens, UniProt P37231); assay: Inhibition of human PPAR-gamma
T4 sequence (P37231 whole entry): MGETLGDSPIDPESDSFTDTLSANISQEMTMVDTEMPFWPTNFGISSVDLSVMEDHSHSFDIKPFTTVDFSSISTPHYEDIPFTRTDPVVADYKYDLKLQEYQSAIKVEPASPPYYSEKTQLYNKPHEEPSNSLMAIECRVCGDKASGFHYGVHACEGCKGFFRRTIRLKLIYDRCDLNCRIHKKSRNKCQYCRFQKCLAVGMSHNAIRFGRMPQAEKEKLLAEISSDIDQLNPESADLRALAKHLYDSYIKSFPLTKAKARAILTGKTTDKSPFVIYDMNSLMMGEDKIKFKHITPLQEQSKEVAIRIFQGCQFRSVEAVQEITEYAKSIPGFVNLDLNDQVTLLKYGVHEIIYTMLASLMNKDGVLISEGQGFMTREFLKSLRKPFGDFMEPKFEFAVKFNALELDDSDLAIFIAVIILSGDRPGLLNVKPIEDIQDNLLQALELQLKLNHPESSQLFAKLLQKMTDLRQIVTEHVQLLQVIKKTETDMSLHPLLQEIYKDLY

[6] = (§2) Metabolic stability in mouse plasma assessed as compound remaining at 1 uM after 24 hrs by LC-MS/MS analysis; assay type: ADME, cell-free; conditions: read-out: Stability
In short: (§3)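 A 30 mM DMSO stock was diluted to 100 µM in acetonitrile, then spiked into thawed mouse plasma (1 µM final) and incubated at 37 °C. Aliquots were precipitated in acetonitrile containing buspirone, shaken 5 min and centrifuged at 4000g for 10 min. Supernatant was analysed by LC-MS/MS. Percent remaining = concentration at each time / t0 concentration × 100; mean of at least three experiments.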

[7] = AUC in CD-1 mouse at 30 mg/kg, ip; assay type: ADME, organism-based; design: dose 30 mg/kg, route intraperitoneal; conditions: plasma; in short: as §1
[8] = Solubility of the compound in aqueous buffer at pH 7.4 after 24 hrs by LC-MS/MS analysis; assay type: physicochemical
In short: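 Compound from a 10 mM DMSO stock was added to pH 7.4 buffer, vortexed 2 min, then shaken on an orbital shaker for 24 h at room temperature. Samples were then vacuum-filtered through a polycarbonate membrane before measurement.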

[9] = molecular target: T5, Thyroid hormone receptor beta (Homo sapiens, UniProt P10828); assay: Inhibition of human thyroid hormone receptor-beta
T5 sequence (P10828 whole entry): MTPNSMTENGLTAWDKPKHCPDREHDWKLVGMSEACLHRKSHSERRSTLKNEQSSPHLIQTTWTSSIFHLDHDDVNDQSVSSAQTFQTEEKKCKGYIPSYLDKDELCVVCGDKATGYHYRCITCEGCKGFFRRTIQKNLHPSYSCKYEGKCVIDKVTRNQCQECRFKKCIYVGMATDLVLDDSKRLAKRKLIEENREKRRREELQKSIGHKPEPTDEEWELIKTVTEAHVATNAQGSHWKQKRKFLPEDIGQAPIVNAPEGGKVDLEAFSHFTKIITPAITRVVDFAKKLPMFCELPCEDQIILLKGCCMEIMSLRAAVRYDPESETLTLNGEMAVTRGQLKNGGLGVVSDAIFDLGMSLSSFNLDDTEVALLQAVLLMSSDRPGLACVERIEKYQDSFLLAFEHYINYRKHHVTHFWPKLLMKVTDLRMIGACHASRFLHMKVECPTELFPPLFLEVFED

Estrogen receptor beta = Estrogen receptor beta (Homo sapiens, UniProt Q92731); assay: Inhibition of human estrogen receptor beta
[10] = Metabolic stability in mouse plasma assessed as compound remaining at 1 uM after 60 mins by LC-MS/MS analysis; assay type: ADME, cell-free; conditions: read-out: Stability; in short: as §3
[11] = Metabolic stability in mouse plasma assessed as compound remaining at 1 uM after 30 mins by LC-MS/MS analysis; assay type: ADME, cell-free; conditions: read-out: Stability; in short: as §3
Plasma [12] = assay: as §2; assay type: ADME, cell-free; conditions: 24 h, 1 µM; in short: as §3
Plasma [13] = assay: Drug level in mouse plasma treated with 1 uM 5 after 24 hrs by LC-MS/MS analysis; assay type: ADME, cell-free

Estrogen receptor beta, sequence (Q92731 whole entry): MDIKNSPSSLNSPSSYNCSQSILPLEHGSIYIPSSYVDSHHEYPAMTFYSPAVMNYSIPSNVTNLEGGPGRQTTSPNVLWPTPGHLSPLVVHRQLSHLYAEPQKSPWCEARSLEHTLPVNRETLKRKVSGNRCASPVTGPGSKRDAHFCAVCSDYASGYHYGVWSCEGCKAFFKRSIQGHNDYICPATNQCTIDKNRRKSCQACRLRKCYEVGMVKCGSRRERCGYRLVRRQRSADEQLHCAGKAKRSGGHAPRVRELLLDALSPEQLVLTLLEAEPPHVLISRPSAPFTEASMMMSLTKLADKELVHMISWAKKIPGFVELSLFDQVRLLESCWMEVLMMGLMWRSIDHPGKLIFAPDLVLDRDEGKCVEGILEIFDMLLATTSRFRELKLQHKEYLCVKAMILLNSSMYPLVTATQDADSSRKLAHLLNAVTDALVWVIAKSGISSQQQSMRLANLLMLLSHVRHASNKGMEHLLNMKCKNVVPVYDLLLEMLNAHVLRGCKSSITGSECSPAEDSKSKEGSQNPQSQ

IC50 [4]	solubility at 24 h [8]	remaining at 1 h, 1 µM [10]	remaining at 0.5 h, 1 µM [11]	Structure (SMILES)	also measured
				C/C(=C/C(=O)c1ccccc1)N[C@@H](Cc1ccc(OCCc2nc(-c3ccccc3)oc2C)cc1)C(=O)O	EC50 [1]: 240 nM
4800 nM	0.082 µM (≈ 0.0586 µg/mL)			CCn1c(CCCc2ccc(-c3ccc(NS(=O)(=O)c4ccc(-c5ccc(OC)cc5)cc4)cc3)cc2)nn(Cc2ccc(C(C)(C)C)cc2)c1=O	Cmax [2]: 7.2 µM; IC50 [3]: > 100000 nM; IC50 (Glucocorticoid receptor): 32000 nM; IC50 [5]: > 100000 nM; remaining at 24 h, 1 µM [6]: 119%; AUC [7]: 23000 ng·h/mL; IC50 [9]: > 69000 nM; IC50 (Estrogen receptor beta): 34800 nM
		0.7%	6.7%	CCn1c(CCCc2ccc(OC(C)(C)C(=O)NS(=O)(=O)c3ccccc3)cc2)nn(Cc2ccc(C(C)(C)C)cc2)c1=O	
122 nM	0.014 µM (≈ 0.00854 µg/mL)			CCn1c(CCCc2ccc(-c3ccc(NS(=O)(=O)c4ccccc4)nc3)cc2)nn(Cc2ccc(C(C)(C)C)cc2)c1=O	Stability (Plasma [12]): 128.7%
114 nM	0.091 µM (≈ 0.0556 µg/mL)			CCn1c(CCCc2ccc(-c3ncc(NS(=O)(=O)c4ccccc4)cn3)cc2)nn(Cc2ccc(C(C)(C)C)cc2)c1=O	remaining at 24 h, 1 µM [6]: 119%
34 nM		105%	103%	CCn1c(CCCc2ccc(OC(C)(C)C(=O)NS(=O)(=O)c3ccc(C(F)(F)F)cc3)cc2)nn(Cc2ccc(C(C)(C)C)cc2)c1=O	remaining at 24 h, 1 µM [6]: 53.7%
218 nM	4.9 µM (≈ 2.99 µg/mL)			CCn1c(CCCc2ccc(-c3cnc(NS(=O)(=O)c4ccccc4)cn3)cc2)nn(Cc2ccc(C(C)(C)C)cc2)c1=O	Stability (Plasma [12]): 131.2%
21 nM	0.018 µM (≈ 0.011 µg/mL)			CCn1c(CCCc2ccc(-c3ccc(NS(=O)(=O)c4ccccc4)cc3)cc2)nn(Cc2ccc(C(C)(C)C)cc2)c1=O	Stability (Plasma [12]): 124.7%
311 nM	0.012 µM (≈ 0.00747 µg/mL)			CCn1c(CCCc2ccc(-c3ccc(NS(=O)(=O)Cc4ccccc4)cc3)cc2)nn(Cc2ccc(C(C)(C)C)cc2)c1=O	Stability (Plasma [12]): 133.9%
				CCn1c(CCCc2ccc(OC(C)(C)C(=O)O)cc2)nn(Cc2ccc(C(C)(C)C)cc2)c1=O	Drug metabolism (Plasma [13]): metabolite_detected
13 nM		81.9%	89.5%	CCn1c(CCCc2ccc(OC(C)(C)C(=O)NS(=O)(=O)c3ccc(C(C)C)cc3)cc2)nn(Cc2ccc(C(C)(C)C)cc2)c1=O	remaining at 24 h, 1 µM [6]: 2.7%
60 nM		62.3%	80%	CCn1c(CCCc2ccc(CC(C)(C)C(=O)NS(=O)(=O)c3ccccc3)cc2)nn(Cc2ccc(C(C)(C)C)cc2)c1=O	
113 nM	0.423 µM (≈ 0.232 µg/mL)			CCn1c(CCCc2ccc(-c3ccc(NS(C)(=O)=O)cn3)cc2)nn(Cc2ccc(C(C)(C)C)cc2)c1=O	remaining at 24 h, 1 µM [6]: 105%
42 nM		86.5%	86.9%	CCn1c(CCCc2ccc(OC(C)(C)C(=O)NS(=O)(=O)C3=CCOC=C3)cc2)nn(Cc2ccc(C(C)(C)C)cc2)c1=O	
3 nM		43.6%	60.5%	CCn1c(CCCc2ccc(OC(C)(C)C(=O)NS(=O)(=O)C3CCCCC3)cc2)nn(Cc2ccc(C(C)(C)C)cc2)c1=O	
78 nM		66.6%	75.4%	CCn1c(CCCc2ccc(OC(C)(C)C(=O)NS(=O)(=O)c3ccoc3)cc2)nn(Cc2ccc(C(C)(C)C)cc2)c1=O	
6.6 nM		0.1%	1.7%	CCn1c(CCCc2ccc(OC(C)(C)C(=O)NS(=O)(=O)C3CC3)cc2)nn(Cc2ccc(C(C)(C)C)cc2)c1=O	
386 nM	0.037 µM (≈ 0.0225 µg/mL)			CCn1c(CCCc2ccc(-c3cccc(NS(=O)(=O)c4ccccc4)c3)cc2)nn(Cc2ccc(C(C)(C)C)cc2)c1=O	Stability (Plasma [12]): 136%
2.8 nM		63.7%	73.1%	CCn1c(CCCc2ccc(OC(C)(C)C(=O)NS(=O)(=O)c3ccc(C)cc3)cc2)nn(Cc2ccc(C(C)(C)C)cc2)c1=O	
80 nM		75.2%	82.4%	CCn1c(CCCc2ccc(OC(C)(C)C(=O)NS(=O)(=O)c3cccnc3)cc2)nn(Cc2ccc(C(C)(C)C)cc2)c1=O	remaining at 24 h, 1 µM [6]: 0.2%
4.6 nM		7%	21%	CCn1c(CCCc2ccc(OC(C)(C)C(=O)NS(=O)(=O)C3CCCC3)cc2)nn(Cc2ccc(C(C)(C)C)cc2)c1=O	
